According to ChEMBL document CHEMBL1148066, “Binding of quinolizidine alkaloids to nicotinic and muscarinic acetylcholine receptors” (J Nat Prod, 1994):

What was measured:
[1] = Displacement of [3H]quinuclidinyl benzilate from muscarinic ACh receptor
Method in brief: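 Porcine brain membranes (500 µg protein; 10 mM K+-phosphate pH 7.0, 1 mM EDTA) incubated with 3H-QNB and alkaloids (0.5 nM–10 mM) for 1 h at 20°; atropine blank for nonspecific binding. Stopped with ice-cold 0.9% NaCl, rapid glass-fiber filtration, three washes, scintillation counting; triplicates. IC50 = concentration displacing 50% of specific binding.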

[2] = Displacement of [3H]nicotin from nicotinic ACh receptor
Method in brief: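 Porcine brain membranes (sucrose/K+-phosphate pH 7.0/EDTA homogenate, 100,000 g pellet) incubated with 3H-nicotine and alkaloids (0.5 nM–10 mM) for 40 min at 20°; 1 mM nicotine defines nonspecific binding. Rapid filtration on BSA-presoaked glass fiber filters, saline washes, scintillation counting; triplicates. IC50 = concentration displacing 50% of specific binding.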

Row | SMILES | IC50 [1] [µM] | IC50 [2] [µM]
1 | CN1C[C@@H]2C[C@H](C1)c1cccc(=O)n1C2 | 417 | 0.05
2 | O=C1[C@H]2C[C@@H](CN3CCCC[C@@H]23)[C@H]2CCCCN12 | 118 | 155
3 | O=C1[C@H](O)CC[C@@H]2[C@H]3C[C@@H](CN12)[C@@H]1CCCCN1C3 | 74 | 190
4 | O=C1CCC[C@@H]2[C@H]3C[C@@H](CN12)[C@@H]1C[C@H](O)CCN1C3 | 140 | 490
5 | C=CC[C@H]1NC[C@H]2C[C@@H]1[C@H]1CC(=O)C=CN1C2 [ALBINE] | 33 | 193
6 | O=c1cccc2n1C[C@H]1C[C@@H]2CN2CCCC[C@H]12 [ANAGYRINE] | 132 | 2100
7 | C=CC[C@@H]1NC[C@@H]2C[C@H]1CN1C(=O)CCC[C@H]21 [ANGUSTIFOLINE] | 25 | > 500
8 | O=c1cccc2n1C[C@@H]1CNC[C@H]2C1 [CYTISINICLINE] | 400 | 0.14
9 | O=C1CCC[C@@H]2[C@H]3C[C@@H](CN12)[C@@H]1CCCCN1C3 [LUPANINE] | 114 | 5
10 | OC[C@@H]1CCCN2CCCC[C@H]12 [LUPININE] | 190 | > 500
11 | O=C1C=CN2C[C@@H]3C[C@@H](CN4CCCC[C@@H]34)[C@H]2C1 [MULTIFLORINE] | 47 | > 500
12 | C1CCN2C[C@@H]3C[C@@H](CN4CCCC[C@@H]34)[C@H]2C1 [SPARTEINE] | 21 | 331
13 | C=CCCN1C[C@H]2C[C@@H](C1)[C@H]1CCCC(=O)N1C2 [TETRAHYDRORHOMBIFOLINE] | 129 | 310
